We go through two compounds from ChEMBL document CHEMBL1221386, “Synthesis and pharmacological evaluation of 3-aryl-3-azolylpropan-1-amines as selective triple serotonin/norepinephrine/dopamine reuptake inhibitors” (Bioorg Med Chem Lett, 2010).

Assay [1] relates to Mus musculus. The assay is described as follows: Anxiolytic activity in mouse assessed as inhibition of marble buried at 30 mg/kg, ip by marble burying test. It is filed as functional. The following applies: route intraperitoneal.
In assay [2] the test system is Mus musculus. The assay is described as follows: Antidepressant activity in po dosed mouse assessed as reduction of mobility time by forced swimming test. It is filed as functional. The settings on record: for minimal effective dose: read-out: MED. An outline of the steps: (§1)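 Mouse forced swimming test with oral dosing. Read-out is immobility time, expressed as % reduction of immobility. Minimal effective dose is the lowest dose with p <0.05. ED50 is given with 95% confidence limits. Doses are in mg/kg.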

Assay [3] concerns Mus musculus. The assay is described as follows: Potentiation of […]-induced serotonin syndrome like behavior in po dosed mouse. The class given is functional. The following applies: read-out: MED. Summed up: (§2)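 Mice, oral dosing. For serotonin potentiation, 5-hydroxytryptophan (5-HTP, serotonin precursor) is given to induce serotonin syndrome-like head twitch/stereotypy counts. Response is expressed as % potentiation relative to control group (0%). Minimal effective dose is the lowest dose reaching p <0.05. Doses are in mg/kg.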

Assay [4] has as its system Mus musculus. The assay is described as follows: Analgesic activity in mouse assessed as reduction of acetic acid-induced writhing at 30 mg/kg. In general terms: Writhing tests count abdominal constrictions after an irritant is injected.
For assay [5], the system named is Mus musculus. Briefly: Antidepressant activity in po dosed mouse assessed as reduction of mobility time by tail suspension test. The class given is functional. The settings on record: read-out: MED. Summed up: (§3)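 Mouse tail suspension test with oral dose–response. Read-out is immobility time, reported as % reduction of immobility. Minimal effective dose is the lowest dose giving p <0.05. Doses are in mg/kg.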

Assay [6] has as its system Mus musculus. The assay is described as follows: Antidepressant activity in mouse assessed as reduction of mobility time by forced swimming test at 10 mg/kg, po. It is filed as functional. Details: scale not given: the % may be the effect or the level left. Summed up:
as §1

Assay [7] relates to Mus musculus. The assay is described as follows: Potentiation of […]-induced serotonin syndrome like behavior in mouse at 30 mg/kg, po. It is filed as functional. Summed up:
as §2

Assay [8] has as its system Mus musculus. Briefly: Antidepressant activity in mouse assessed as reduction of mobility time at 5 mg/kg, po by tail suspension test. The class given is functional. Details: scale not given: the % may be the effect or the level left. An outline of the steps: as §3
Assay [9] relates to Mus musculus. The assay is described as follows: Antidepressant activity in mouse assessed as change in locomotion at 60 mg/kg, po. The class given is functional.
Assay [10] relates to Mus musculus. Briefly: Antidepressant activity in mouse assessed as change in locomotion at 30 mg/kg, po. The class given is functional.
In assay [11] the test system is Mus musculus. The assay is described as follows: Antidepressant activity in mouse assessed as change in locomotion at 90 mg/kg, po. It is filed as functional.
The subject of assay [12] is Mus musculus. Briefly: Antidepressant activity in mouse assessed as reduction of mobility time by forced swimming test at 30 mg/kg, ip. Also noted: scale not given: the % may be the effect or the level left. The following applies: route intraperitoneal.
The test system of assay [13] is Mus musculus. The assay is described as follows: Antidepressant activity in mouse assessed as reduction of mobility time at 7 mg/kg, po by tail suspension test. The class given is functional. Details: scale not given: the % may be the effect or the level left. An outline of the steps:
as §3

Assay [14] relates to Mus musculus. Briefly: Potentiation of […]-induced serotonin syndrome like behavior in mouse at 10 mg/kg, po. It is filed as functional. An outline of the steps:
as §2

Usually inhibition in vivo stands for the drop in the measured response relative to a control, in per cent. As usually defined, the ED50 is the dose at which the effect has come halfway, by size or by number of responders. With `Clc1ccc([C@]23CNC[C@H]2C3)cc1Cl` [AMITIFADINE], the inhibition in vivo at 30 mg/kg worked out at 99.1% in assay [1] and 93.7% in assay [4]. The ED50 in assay [2] was 30.1 mg/kg. Also, the results for the minimal effective dose in assay [2], in assay [3] and in assay [5] were 50 mg/kg, 30 mg/kg and 5 mg/kg, respectively. In addition, the Activity in [6] stood at 18%; in assay [7] it was 54%; in assay [8], 33.2%; in [9], 131%; in assay [10] it was 150%; in assay [11], 148%.
As for `COc1ccc(C(CN(C)C)C2(O)CCCCC2)cc1` (stereo not drawn) [VENLAFAXINE], the inhibition in vivo at 30 mg/kg in assay [1] is 82.3%; in assay [4] it was 70.2%. For the same compound, the ED50 in [2] worked out at 38.4 mg/kg. Moreover, the values for the minimal effective dose in assay [2], in [3] and in [5] were 30 mg/kg, 10 mg/kg and 7 mg/kg, respectively. For the same compound, the Activity in assay [12] is recorded as 35.2%; in assay [13] it was 56.3%; in assay [14] it was 129%; in assay [9], 139%; in assay [10], 119%.
